Data from ChEMBL document CHEMBL3297693, “Novel 3-arylfuran-2(5H)-one-fluoroquinolone hybrid: design, synthesis and evaluation as antibacterial agent” (Bioorg Med Chem, 2014).
Values after ≈ are worked out from the molar mass of the structure shown.

Assays:
[1] = Inhibition of Staphylococcus aureus TyrRS expressed in Escherichia coli assessed as tRNA aminoacylation pre-incubated for 10 mins using Escherichia coli MRE600 tRNA and L-[ring-3,5-3H]tyrosine by liquid scintillation counting
In short: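 S. aureus TyrRS overexpressed in E. coli and purified to about 98% (SDS–PAGE). Enzyme (0.2 nM) preincubated with inhibitor range 10 min at room temperature, then prewarmed mix added at 37 °C. Aliquots quenched in cold 7% TCA, filtered, scintillation counted. Kept linear, under 50% tRNA acylation.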

Escherichia coli = test: Antimicrobial activity against multiple drug-resistant Escherichia coli ATCC 35218 after 8 to 10 hrs by MTT proliferation assay; type: functional
In short: (§1)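 Broth microdilution in LB medium in 96-well plates, inoculum about 10⁵ cfu/mL, serially diluted compounds, sterile medium as blank control. MTT (3 mg/mL in PBS) added, then 4–5 h at room temperature. Dye extracted with SDS lysis buffer (10% SDS, 5% isopropanol, pH about 3.5) for 8–10 h at room temperature. Absorbance read at 570 nm, control OD 1.0–2.0. MIC₅₀ reported.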

Bacillus subtilis = test: Antimicrobial activity against tetracycline-resistant Bacillus subtilis ATCC 6633 after 8 to 10 hrs by MTT proliferation assay; type: functional; in short: as §1
Staphylococcus aureus = test: Antimicrobial activity against […] Staphylococcus aureus ATCC 25923 after 8 to 10 hrs by MTT proliferation assay; type: functional; in short: as §1
DNA gyrase = DNA gyrase (Escherichia coli, UniProt P0AES4+P0AES6); test: Inhibition of Escherichia coli DNA gyrase assessed as reduction in enzyme-mediated DNA supercoiling using relaxed pBR322 substrate incubated for 60 mins by electrophoresis method; type: protein-complex assay

SMILES | IC50 [1] [nM] | MIC50 (Escherichia coli) [µg/mL] | MIC50 (Bacillus subtilis) [µg/mL] | MIC50 (Staphylococcus aureus) [µg/mL] | IC50 (DNA gyrase) [nM]
O=C1OCC(OCCN2CCOCC2)=C1c1ccc(O)cc1 | 100 | – | – | – | –
CCn1cc(C(=O)O)c(=O)c2cc(F)c(N3CCN(CCOC4=C(c5ccccc5)C(=O)OC4)CC3)cc21 | – | > 25 | 16.6 (≈ 31.8 µM) | 18.9 (≈ 36.2 µM) | –
CCn1cc(C(=O)O)c(=O)c2cc(F)c(N3CCN(CCOC4=C(c5ccccc5)C(=O)OC4)CC3)nc21 | – | 5.6 (≈ 10.7 µM) | 12.6 (≈ 24.1 µM) | 6.8 (≈ 13 µM) | –
O=C1OCC(OCCN2CCN(c3cc4c(cc3F)c(=O)c(C(=O)O)cn4-c3ccc(F)cc3)CC2)=C1c1ccccc1 | – | 1.2 (≈ 2.04 µM) | 0.6 (≈ 1.02 µM) | 0.69 (≈ 1.17 µM) | –
O=C1OCC(OCCN2CCN(c3cc4c(cc3F)c(=O)c(C(=O)O)cn4C3CC3)CC2)=C1c1ccccc1 | 7120 | 1 (≈ 1.87 µM) | 0.23 (≈ 0.431 µM) | 0.64 (≈ 1.2 µM) | 5770
CCn1cc(C(=O)O)c(=O)c2cc(F)c(N3CCN(CCOC4=C(c5ccccc5F)C(=O)OC4)CC3)cc21 | – | 2.7 (≈ 5 µM) | 2.4 (≈ 4.45 µM) | 3.3 (≈ 6.12 µM) | –
CCn1cc(C(=O)O)c(=O)c2cc(F)c(N3CCN(CCOC4=C(c5ccccc5F)C(=O)OC4)CC3)nc21 | – | 2.6 (≈ 4.81 µM) | 1.6 (≈ 2.96 µM) | 2.6 (≈ 4.81 µM) | –
O=C1OCC(OCCN2CCN(c3cc4c(cc3F)c(=O)c(C(=O)O)cn4-c3ccc(F)cc3)CC2)=C1c1ccccc1F | 2810 | 0.67 (≈ 1.11 µM) | 0.2 (≈ 0.33 µM) | 0.21 (≈ 0.347 µM) | 3690
O=C1OCC(OCCN2CCN(c3cc4c(cc3F)c(=O)c(C(=O)O)cn4C3CC3)CC2)=C1c1ccccc1F | 120 | 0.11 (≈ 0.199 µM) | 0.09 (≈ 0.163 µM) | 0.19 (≈ 0.344 µM) | 1150
O=C1OCC(OCCN2CCN(c3cc4c(cc3F)c(=O)c(C(=O)O)cn4C3CC3)CC2)=C1c1ccc(F)cc1 | 1290 | 0.37 (≈ 0.671 µM) | 0.16 (≈ 0.29 µM) | 0.24 (≈ 0.435 µM) | 2840
O=C1OCC(OCCN2CCN(c3cc4c(cc3F)c(=O)c(C(=O)O)cn4-c3ccc(F)cc3)CC2)=C1c1ccc(F)cc1 | – | 1.1 (≈ 1.82 µM) | 0.2 (≈ 0.33 µM) | 0.34 (≈ 0.561 µM) | –
CCn1cc(C(=O)O)c(=O)c2cc(F)c(N3CCN(CCOC4=C(c5ccccc5Cl)C(=O)OC4)CC3)cc21 | – | 2.5 (≈ 4.5 µM) | 0.9 (≈ 1.62 µM) | 0.43 (≈ 0.773 µM) | –
O=C1OCC(OCCN2CCN(c3cc4c(cc3F)c(=O)c(C(=O)O)cn4-c3ccc(F)cc3)CC2)=C1c1ccccc1Cl | 6370 | 0.72 (≈ 1.16 µM) | 0.37 (≈ 0.595 µM) | 0.25 (≈ 0.402 µM) | 4050
CCn1cc(C(=O)O)c(=O)c2cc(F)c(N3CCN(CCOC4=C(c5cccc(Cl)c5)C(=O)OC4)CC3)nc21 | – | 2.9 (≈ 5.21 µM) | 15.3 (≈ 27.5 µM) | 8.7 (≈ 15.6 µM) | –
O=C1OCC(OCCN2CCN(c3cc4c(cc3F)c(=O)c(C(=O)O)cn4-c3ccc(F)cc3)CC2)=C1c1cccc(Cl)c1 | – | 0.89 (≈ 1.43 µM) | 0.75 (≈ 1.21 µM) | 0.44 (≈ 0.707 µM) | –
CCn1cc(C(=O)O)c(=O)c2cc(F)c(N3CCN(CCOC4=C(c5ccc(Cl)cc5)C(=O)OC4)CC3)cc21 | – | 19.5 (≈ 35.1 µM) | 18.5 (≈ 33.3 µM) | 15.9 (≈ 28.6 µM) | –
CCn1cc(C(=O)O)c(=O)c2cc(F)c(N3CCN(CCOC4=C(c5ccc(Cl)cc5)C(=O)OC4)CC3)nc21 | – | 9.6 (≈ 17.2 µM) | 13.2 (≈ 23.7 µM) | 24.9 (≈ 44.7 µM) | –
O=C1OCC(OCCN2CCN(c3cc4c(cc3F)c(=O)c(C(=O)O)cn4-c3ccc(F)cc3)CC2)=C1c1ccc(Cl)cc1 | – | 1.7 (≈ 2.73 µM) | 0.51 (≈ 0.82 µM) | 7.8 (≈ 12.5 µM) | –
O=C1OCC(OCCN2CCN(c3cc4c(cc3F)c(=O)c(C(=O)O)cn4C3CC3)CC2)=C1c1ccc(Cl)cc1 | – | 1.3 (≈ 2.29 µM) | 0.16 (≈ 0.282 µM) | 0.49 (≈ 0.863 µM) | –
O=C1OCC(OCCN2CCN(c3cc4c(cc3F)c(=O)c(C(=O)O)cn4-c3ccc(F)cc3)CC2)=C1c1cccc(Br)c1 | – | 4.4 (≈ 6.6 µM) | 0.43 (≈ 0.645 µM) | 0.39 (≈ 0.585 µM) | –
CCn1cc(C(=O)O)c(=O)c2cc(F)c(N3CCN(CCOC4=C(c5cccc(Br)c5)C(=O)OC4)CC3)nc21 | – | 12.2 (≈ 20.3 µM) | 4.7 (≈ 7.81 µM) | 13.1 (≈ 21.8 µM) | –
CCn1cc(C(=O)O)c(=O)c2cc(F)c(N3CCN(CCOC4=C(c5ccc(Br)cc5)C(=O)OC4)CC3)cc21 | – | 13.5 (≈ 22.5 µM) | > 25 | 21.6 (≈ 36 µM) | –
O=C1OCC(OCCN2CCN(c3cc4c(cc3F)c(=O)c(C(=O)O)cn4-c3ccc(F)cc3)CC2)=C1c1ccc(Br)cc1 | – | 4.2 (≈ 6.3 µM) | 2.9 (≈ 4.35 µM) | 11.1 (≈ 16.7 µM) | –
O=C1OCC(OCCN2CCN(c3cc4c(cc3F)c(=O)c(C(=O)O)cn4C3CC3)CC2)=C1c1ccc(Br)cc1 | – | 3.8 (≈ 6.2 µM) | 2.6 (≈ 4.25 µM) | 8.5 (≈ 13.9 µM) | –
Cc1ccc(C2=C(OCCN3CCN(c4cc5c(cc4F)c(=O)c(C(=O)O)cn5-c4ccc(F)cc4)CC3)COC2=O)cc1 | – | 2 (≈ 3.32 µM) | 0.82 (≈ 1.36 µM) | 0.45 (≈ 0.748 µM) | –
Cc1ccc(C2=C(OCCN3CCN(c4cc5c(cc4F)c(=O)c(C(=O)O)cn5C4CC4)CC3)COC2=O)cc1 | – | 1.9 (≈ 3.47 µM) | 0.39 (≈ 0.712 µM) | 0.53 (≈ 0.968 µM) | –
COc1ccc(C2=C(OCCN3CCN(c4cc5c(cc4F)c(=O)c(C(=O)O)cn5C4CC4)CC3)COC2=O)cc1 | – | 23.5 (≈ 41.7 µM) | 2.6 (≈ 4.61 µM) | 6.5 (≈ 11.5 µM) | –
O=C1OCC(OCCN2CCN(c3cc4c(cc3F)c(=O)c(C(=O)O)cn4-c3ccc(F)cc3)CC2)=C1c1ccccc1OCc1ccccc1 | – | 2.8 (≈ 4.04 µM) | 0.58 (≈ 0.836 µM) | 2.1 (≈ 3.03 µM) | –
O=C(O)c1cn(C2CC2)c2cc(N3CCNCC3)c(F)cc2c1=O [CIPROFLOXACIN] | – | 5.65 (≈ 17.1 µM) | 2.7 (≈ 8.15 µM) | 6.82 (≈ 20.6 µM) | –
